The nature of assay [1]: SK-BR-3 cell growth inhibitors, pilot screen, 24 h, human (AID 572;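 active means viability at or below 10% of carrier control in both of two separate runs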;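 further: compound exposure lasted between 18 and 24 h rather than exactly 24 h; 100% = carrier-treated control wells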). Conditions: SK-BR-3 viability, CellTiter-Glo luminescence, at 10 µM, stronger effect = lower value.
Assay [2] is described as follows: HUVEC growth inhibition – cell-based, human, primary screen (AID 575;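 active means viability at or below 30% in both replicate assays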;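 further: 100% = median of untreated cell wells with 0.1% DMSO on each plate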). To be noted: HUVEC proliferation, CellTiter-Glo luminescence, 72 h; at 10 µM; stronger effect = lower value. The method, boiled down: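 System: primary human umbilical vein endothelial cells; Quantity: 1250 endothelial cells in each well; Buffer or medium: supplemented EBM, 2% fetal bovine serum; Doses: one dose, 10 µM final, 0.1% DMSO; Incubation: 72 h compound incubation; Technique: ATP-based CellTiter-Glo luminescent read; Evaluation: percent of median DMSO-control luminescence; Controls: vehicle and MePR control wells.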
On the technique in general: ATP-based viability assays read luminescence as a measure of living cells.

Assay [3] is described as follows: growth inhibitors of H69AR lung tumor, primary screen, human, duplicate replicates (AID 580).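 Further: 100% = mean luminescence of untreated wells and 0% = no signal.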 To be noted: H69AR lung tumor cells viability, ATP luminescence, 72 h; at 10 µM; stronger effect = lower value.
The nature of assay [4]: reversal of MRP1-mediated doxorubicin resistance, pilot screen, H69AR cells, doxorubicin co-treatment (AID 601;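 active means viability loss from added drug above about 55%, and viability with drug at most 40%, in both replicates, limit read from the data, passing the limit was not always enough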). Conditions: CellTiter-Glo, 72 h, at 10 µM; for differential viability (reversal): stronger effect = higher value.
Assay [5] is described as follows: 384-well plate pilot, post-Golgi transport modulator project, inhibition of yeast transport mutant growth (AID 636; in the data active means inhibition above about 31%). Conditions: absorbance 615 nm, about 18 h, stronger effect = higher value.
A short description of assay [6]: growth suppression of yeast trafficking mutant, preliminary HTS, modulators of trafficking downstream of Golgi apparatus project, 1536-format plate, OD 615 nm (AID 637; in the data active means inhibition above about 30%). To be noted: yeast transport mutant growth, absorbance 615 nm, 18 h; stronger effect = higher value.
[7] abbreviates: H69AR cells + 2 uM doxorubicin, measured here: viability with 2 uM doxorubicin, stronger effect = lower value.
The mark [8] stands for this setting: H69AR cells, compound alone cytotoxicity.

Calls of active or inactive are those of the source.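 How the source made its calls, unless noted: active means viability at or under a set limit in both replicates, limit being median viability minus 3 SD (cut at about 48% in these data, passing the limit was not always enough); inconclusive means at or under the limit in just one replicate; inactive means at or above the limit in both replicates.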

One may read the viability as a read-out of living cells in per cent, often relative to untreated cells. What is called inhibition is the drop in the measured response relative to a control, in per cent.

Turning to `O=[N+]([O-])c1cccc2cn[nH]c12`, the viability is 113% (inactive) in assay [1]; 88.6% (inactive) in assay [2]; 99.5% (inactive) in assay [3]; 90% in assay [4] (setting [7]); 99.5% in assay [4] (setting [8]). Further, the differential viability (reversal) in assay [4] (H69AR cells + 2 uM doxorubicin) is 9.56% (inactive). The inhibition in assay [5] was -0.91% (inactive); in assay [6], 1.17% (inactive).
For `Cc1ccc(S(=O)(=O)NCC(=O)OCC(=O)Nc2ncc(Cl)cc2Cl)cc1`, the viability in assay [1] is 82% (inactive); in assay [2], 91.2% (inactive); in assay [3] it was 99.6% (inactive); in assay [4] (setting [7]), 116%; in assay [4] (setting [8]), 99.6%. In addition, in assay [4] (H69AR cells + 2 uM doxorubicin), the differential viability (reversal) is -16.6% (inactive). The inhibition in assay [5] was -5.21% (inactive); in assay [6] it was 1.45% (inactive).
For the compound `COC(=O)Cc1cc(=O)n(-c2ccccc2)[nH]1`, the viability in assay [1] was 95% (inactive); in assay [2], 91.2% (inactive); in assay [3] it was 87.9% (inactive); in assay [4] (setting [7]), 88.4%; in assay [4] (setting [8]), 87.9%. In addition, in assay [4] (H69AR cells + 2 uM doxorubicin), the differential viability (reversal) is -0.48% (inactive). Further, the inhibition in assay [5] is -9.45% (inactive); in assay [6], 0.73% (inactive).
Consider `CC1CCc2c(sc3c2C2=NS(=O)(=O)CCN2C=N3)C1` (stereo unspecified), for which the viability was 88.5% (inactive) in assay [1]; 107% (inactive) in assay [2]; 80.6% (inactive) in assay [3]; 88.2% in assay [4] (setting [7]); 80.6% in assay [4] (setting [8]). In assay [4] (H69AR cells + 2 uM doxorubicin), the differential viability (reversal) was -7.62% (inactive). Also, the inhibition is -9.73% (inactive) in assay [5] and 3.81% (inactive) in assay [6].
As to `COCc1nnc(SCC(=O)NC(C)c2ccccc2)n1-c1ccccc1` (stereo unspecified), the viability in assay [1] is 84% (inactive); in assay [2] it was 101% (inactive); in assay [3], 100% (inactive); in assay [4] (setting [7]), 105%; in assay [4] (setting [8]), 100%. The differential viability (reversal) in assay [4] (H69AR cells + 2 uM doxorubicin) is -5.31% (inactive). Also, the inhibition was -4.66% (inactive) in assay [5] and 1.27% (inactive) in assay [6].
Turning to `Cc1nc(N)[nH]c(=O)c1CCC(=O)OCC(C)C`, the viability is 107% (inactive) in assay [1]; 89.7% (inactive) in assay [2]; 91.2% (inactive) in assay [3]; 93.5% in assay [4] (setting [7]); 91.2% in assay [4] (setting [8]). Also, the differential viability (reversal) in assay [4] (H69AR cells + 2 uM doxorubicin) is -2.31% (inactive). Moreover, the inhibition is -0.78% (inactive) in assay [5] and -0.66% (inactive) in assay [6].
`Cc1ccccc1-n1nc(C)c2cc(C(=O)NCc3cccnc3)sc21`: the viability in assay [1] was 126% (inactive); in assay [2], 74.1% (inactive); in assay [3], 70.3% (inactive); in assay [4] (setting [7]), 59.4%; in assay [4] (setting [8]), 70.3%. Further, the differential viability (reversal) in assay [4] (H69AR cells + 2 uM doxorubicin) is 10.8% (inactive). Moreover, the values for the inhibition in assay [5] and in assay [6] were -1.95% (inactive) and 9.51% (inactive), respectively.
For `O=C(Nc1sccc1C(=O)NCc1ccco1)c1cccnc1`, the viability in assay [1] is 90% (inactive); in assay [2], 96.8% (inactive); in assay [3] it was 79.6% (inactive); in assay [4] (setting [7]), 84.5%; in assay [4] (setting [8]) it was 79.6%. The differential viability (reversal) in assay [4] (H69AR cells + 2 uM doxorubicin) was -4.98% (inactive). The inhibition is -0.55% (inactive) in assay [5] and 2.55% (inactive) in assay [6].
Turning to `C=CCn1cnc2c(c1=O)c1nc3ccccc3nc1n2-c1ccc(C)cc1`, the viability in assay [1] is 105% (inactive); in assay [2] it was 97.2% (inactive); in assay [3], 86.9% (inactive); in assay [4] (setting [7]), 93.7%; in assay [4] (setting [8]) it was 86.9%. For the same compound, the differential viability (reversal) in assay [4] (H69AR cells + 2 uM doxorubicin) is -6.75% (inactive). For the same compound, the inhibition is -5.48% (inactive) in assay [5] and -1.61% (inactive) in assay [6].
For `Cc1[nH]nc2c1C(=O)CCC2`, the viability in assay [1] is 105% (inactive); in assay [2], 117% (inactive); in assay [3], 101% (inactive); in assay [4] (setting [7]), 96.3%; in assay [4] (setting [8]) it was 101%. In assay [4] (H69AR cells + 2 uM doxorubicin), the differential viability (reversal) was 4.79% (inactive). Moreover, the inhibition in assay [5] is 0.68% (inactive); in assay [6], -0.18% (inactive).
As for `CN(Cc1ccc(-n2cccn2)cc1)C(=O)c1cnn2c1NC(c1ccco1)CC2C(F)(F)F` (stereo unspecified), the viability in assay [1] was 74% (inactive); in assay [2], 82.3% (inactive); in assay [3], 78.4% (inactive); in assay [4] (setting [7]), 85.8%; in assay [4] (setting [8]), 78.4%. For the same compound, in assay [4] (H69AR cells + 2 uM doxorubicin), the differential viability (reversal) is -7.45% (inactive). Further, the inhibition was 2.88% (inactive) in assay [5] and -0.36% (inactive) in assay [6].
For the compound `CN(C)C(=O)CN(C)S(=O)(=O)c1ccc(Cl)cc1`, the viability was 139% (inactive) in assay [1]; 98.9% (inactive) in assay [2]; 97.9% (inactive) in assay [3]; 104% in assay [4] (setting [7]); 97.9% in assay [4] (setting [8]). For the same compound, the differential viability (reversal) in assay [4] (H69AR cells + 2 uM doxorubicin) is -6.11% (inactive). Further, the inhibition in assay [5] was -6.3% (inactive); in assay [6] it was 1.82% (inactive).
Take `O=C(Nc1nc(-c2ccccc2)cs1)C1CCCO1` (stereo unspecified): the viability in assay [1] was 91% (inactive); in assay [2], 101% (inactive); in assay [3], 94.2% (inactive); in assay [4] (setting [7]), 83.3%; in assay [4] (setting [8]) it was 94.2%. In addition, in assay [4] (H69AR cells + 2 uM doxorubicin), the differential viability (reversal) is 10.9% (inactive). Moreover, the inhibition was -4.4% (inactive) in assay [5] and -2.18% (inactive) in assay [6].
As for `CC(=O)N1CN(C2CCCC2)Cc2c1sc1c2CCCC1`, the viability is 95% (inactive) in assay [1]; 103% (inactive) in assay [2]; 101% (inactive) in assay [3]; 117% in assay [4] (setting [7]); 101% in assay [4] (setting [8]). In addition, the differential viability (reversal) in assay [4] (H69AR cells + 2 uM doxorubicin) is -16% (inactive). Also, the results for the inhibition in assay [5] and in assay [6] were -8.22% (inactive) and 0.36% (inactive), respectively.
As to `CCCCOC(=O)c1cccc(NC(=O)CC)c1`, the viability is 113% (inactive) in assay [1]; 91.1% (inactive) in assay [2]; 89.6% (inactive) in assay [3]; 88.3% in assay [4] (setting [7]); 89.6% in assay [4] (setting [8]). Besides, in assay [4] (H69AR cells + 2 uM doxorubicin), the differential viability (reversal) was 1.34% (inactive). Moreover, the inhibition is 5.71% (inactive) in assay [5] and 13.4% (inactive) in assay [6].
In the case of `O=C(CCn1c(=O)oc2ccccc21)N1CCN(c2ccccc2Cl)CC1`, the viability is 72% (inactive) in assay [1]; 54.2% (inactive) in assay [2]; 11.2% (active) in assay [3]; 66.3% in assay [4] (setting [7]); 11.2% in assay [4] (setting [8]). Also, the differential viability (reversal) in assay [4] (H69AR cells + 2 uM doxorubicin) was -55.1% (inactive). The inhibition was 7.3% (inactive) in assay [5] and -2% (inactive) in assay [6].
With `Cn1c(NC(=O)c2cccc(Cn3cc(Cl)cn3)c2)nc2ccccc21`, the viability in assay [1] was 83% (inactive); in assay [2], 72.4% (inactive); in assay [3] it was 68.9% (inactive); in assay [4] (setting [7]) it was 68%; in assay [4] (setting [8]), 68.9%. The differential viability (reversal) in assay [4] (H69AR cells + 2 uM doxorubicin) was 0.885% (inactive). The inhibition in assay [5] was -4.93% (inactive); in assay [6], -2.79% (inactive).

The values above are taken from PubChem BioAssay.
